Reference: ChEMBL document CHEMBL5252539, “In vitro biological evaluation of new antimycobacterial salicylanilide-tuftsin conjugates” (Eur J Med Chem, 2017)
Values after ≈ are worked out from the molar mass of the structure shown. Active and inactive are the calls of the source. The rule behind the calls is not given here. *1 amine or outer side, *2 acyl side, *3 side chain or, on linkers, in order; H or OH if unused. Where a SMILES comes first, the peptide text is derived from it. [ ]: non-standard residue; d: D form. The star is where a group is joined. X1 = C/C(=N\OCC(=O)[*:2])c1ccc(N[*:1])cc1; Benzoyl(5-Br-2-OH) = O=C(c1cc(Br)ccc1O)*; Decanoyl = CCCCCCCCCC(=O)*

Assays:
[1] = test system: Mycobacterium tuberculosis; test: […] antimycobacterial activity against Mycobacterium tuberculosis H37Rv ATCC 27294 infected in human MONO-MAC-6 cells assessed as reduction in colony forming unit at 125 uM for 6 days by colony counting based analysis; assay type: functional, organism-based; conditions: time 6.0 day
Outline: (§1)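 MonoMac6 monolayers infected with H37Rv, then treated with compound at 125 or 250 µM for 3 days. Treatment repeated with fresh compound solution for another 3 days. Intracellular bacteria quantified as CFU against untreated infected cells.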

[2] = test system: Mycobacterium tuberculosis; test: […] antimycobacterial activity against Mycobacterium tuberculosis H37Rv ATCC 27294 infected in human MONO-MAC-6 cells assessed as reduction in colony forming unit at 250 uM for 6 days by colony counting based analysis; assay type: functional, organism-based; conditions: time 6.0 day; outline: as §1
[3] = Selectivity index, ratio of IC50 for cytotoxicity against mouse bone marrow derived macrophages to MIC for antimycobacterial activity against Mycobacterium tuberculosis H37Rv ATCC 27294; assay type: toxicity; conditions: read-out: Selectivity Index
Outline: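 Murine bone marrow-derived macrophages exposed for 48 h, top concentration 100 µM. Viability read by MTT and IC50 taken from dose-response curves. SI = IC50/MIC against H37Rv.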

[4] = test system: MONO-MAC-6; test: Cytostatic activity against human MONO-MAC-6 cells assessed as reduction in cell viability incubated for 24 hrs by MTT assay; assay type: functional, cell-based; conditions: MONO-MAC-6, 24 h
Outline: (§2)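 MTT viability assay after 24 h exposure of MonoMac6 human monocytic cells or HepG2 human hepatocellular carcinoma cells. Top concentration 200 μM. IC50 taken from dose-response curves as the concentration reducing viability to 50% of maximal.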

[5] = test system: Mycobacteroides abscessus; test: Antimycobacterial activity against Mycobacterium abscessus ATCC 19977 assessed as reduction in colony forming unit after 7 days by serial dilution method; assay type: functional, organism-based; conditions: time 7.0 day
Outline: (§3)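 MIC determined in Sula semisynthetic medium, pH 6.5, 1 week incubation. Growth inhibition confirmed by plating on Löwenstein-Jensen solid medium and counting CFU. Bacteria inoculated without drug served as growth control.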

[6] = Stability of the compound in complete RPMI-1640 medium containing 2% DMSO at 1 mg/ml after 24 hrs by reverse phase HPLC analysis
Outline: (§4)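 Stability followed by analytical RP-HPLC and mass spectrometry under assay conditions: in DMSO at 4 °C over 3 weeks, in serum-free RPMI-1640 at 37 °C over 1 week, and in complete RPMI-1640 at 37 °C over 1 day.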

[7] = test system: Mycobacterium tuberculosis; test: Antimycobacterial activity against Mycobacterium tuberculosis H37Rv ATCC 27294 assessed as reduction in colony forming unit after 28 days by serial dilution method; assay type: functional, organism-based; conditions: time 28.0 day
Outline: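 After the 4-week MIC incubation in Sula semisynthetic medium (pH 6.5), growth inhibition confirmed by plating on Löwenstein-Jensen solid medium and counting colony forming units.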

[8] = Retention time of the compound by RP-HPLC analysis; assay type: physicochemical
Outline: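 Analytical RP-HPLC on a C18 column (5 μm, 100 Å, 4.6 × 150 mm). Eluent A 0.1% TFA in water, eluent B 0.1% TFA in acetonitrile-water 80:20. Gradient 0% B for 5 min, to 60% B at 15 min, to 100% B at 25 min. Flow 1 mL/min, detection at 220 nm.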

[9] = Cytotoxicity against mouse bone marrow derived macrophages assessed as reduction in cell viability incubated for 48 hrs by MTT assay; assay type: toxicity, cell-based, Macrophage
Outline: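 Murine bone marrow-derived macrophages exposed for 48 h, viability by MTT. Highest concentration tested 100 µM. IC50 taken from dose-response curves.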

[10] = Stability in rat liver lysosomal homogenate assessed as drug degradation at 50 uM and measured upto 24 hrs by HPLC-MS analysis; assay type: ADME, subcellular, Lysosome; conditions: tissue homogenate
Outline: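 Conjugates incubated in rat liver lysosomal homogenate. Reaction mixtures sampled at 5 min, 1 h, 2 h, 4 h, 8 h and 24 h and analysed by HPLC-MS (chromatograms and mass spectra) to identify intact conjugate, fragments and cleavage sites.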

[11] = Selectivity index, ratio of IC50 for cytostatic activity against human MONO-MAC-6 cells to MIC for antimycobacterial activity against Mycobacterium tuberculosis H37Rv ATCC 27294; assay type: toxicity, cell-based; conditions: read-out: Selectivity Index
Outline: (§5)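 MTT assay on MonoMac6 or HepG2 cells after 24 h exposure, top concentration 200 µM. SI = IC50 (µM)/MIC (µM) against H37Rv from the 4-week Sula medium assay.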

[12] = test system: HepG2; test: Cytostatic activity against human HepG2 cells assessed as reduction in cell viability incubated for 24 hrs by MTT assay; assay type: functional, cell-based; conditions: HepG2, 24 h; outline: as §2
[13] = Stability of the compound in Sula's semisynthetic medium containing 10% DMSO assessed as free salicylanilide formation at pH 6.5 at 2 mg/ml after 4 weeks at 37 degree C by reverse phase HPLC analysis
Outline: (§6)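 Conjugate incubated in Sula semisynthetic medium (pH 6.5) at 37 °C for 4 weeks. Decomposition to free salicylanilide and 2-hydroxyacetyl-tuftsin derivative followed by analytical RP-HPLC and mass spectrometry.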

[14] = test system: Mycobacteroides abscessus; test: Antimycobacterial activity against Mycobacterium abscessus ATCC 19977 assessed as reduction in bacterial growth after 7 days by serial dilution method; assay type: functional; conditions: ATCC 19977, 168 h, time 7 day; outline: as §3
[15] = Selectivity index, ratio of IC50 for cytostatic activity against human HepG2 cells to MIC for antimycobacterial activity against Mycobacterium tuberculosis H37Rv ATCC 27294; assay type: toxicity, cell-based; conditions: read-out: Selectivity Index; outline: as §5
[16] = Stability of the compound in serum free RPMI-1640 medium containing 2% DMSO at 1 mg/ml after 1 week by reverse phase HPLC analysis; conditions: time 1.0 weeks; outline: as §4
[17] = test system: Mycobacterium tuberculosis; test: Antimycobacterial activity against Mycobacterium tuberculosis H37Rv ATCC 27294 assessed as reduction in bacterial growth after 28 days by serial dilution method; assay type: functional; conditions: H37Rv ATCC 27294, 672 h, time 28 day
Outline: (§7)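 Broth MIC in Sula semisynthetic medium, pH 6.5; 4-week incubation, with 21-day values […] where indicated. Drug-free inoculated bacteria served as growth control. MIC also expressed as drug content (µg/mL) = MIC (µM) × average SAL molar mass × number of SAL per conjugate / 1000.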

[18] = Stability of the compound in DMSO at 4 degree C at 2 mM up to 3 weeks by reverse phase HPLC analysis; assay type: physicochemical; conditions: 504 h, 2000 µM; outline: as §4
[19] = Stability of the compound in Sula's semisynthetic medium containing 10% DMSO assessed as 2-hydroxyacetyl-tuftsin derivative formation at pH 6.5 at 2 mg/ml after 4 weeks at 37 degree C by reverse phase HPLC analysis; outline: as §6
[20] = test system: Mycobacterium tuberculosis; test: Antimycobacterial activity against Mycobacterium tuberculosis H37Rv ATCC 27294 assessed as reduction in bacterial growth after 21 days by serial dilution method; assay type: functional; conditions: H37Rv ATCC 27294, 504 h, time 21 day; outline: as §7

| SMILES | Activity [1] | Activity [2] | selectivity ratio [3] | IC50 [4] [µM] | Activity [5] | Stability [6] | Activity [7] | Retention_time [8] [min] | IC50 at 48 h [9] [µM] | Stability [10] | selectivity ratio [11] | IC50 [12] [µM] | Stability [13] | MIC [14] [µM] | selectivity ratio [15] | Stability [16] | MIC [17] [µM] | Stability [18] | Stability [19] | MIC [20] [µM] |
| --- | --- | --- | --- | --- | --- | --- | --- | --- | --- | --- | --- | --- | --- | --- | --- | --- | --- | --- | --- | --- |
| C/C(=N\OCC(=O)N[C@H](C(=O)N[C@@H](CCCCN)C(=O)N1CCC[C@H]1C(=O)N[C@@H](CCCCN)C(=O)NCC(=O)N[C@H](C(=O)N[C@@H](CCCCN)C(=O)N1CCC[C@H]1C(=O)N[C@@H](CCCCN)C(=O)NCC(=O)N[C@H](C(=O)N[C@@H](CCCCN)C(=O)N1CCC[C@H]1C(=O)N[C@@H](CCCCN)C(=O)NCC(=O)N[C@H](C(=O)N[C@@H](CCCCN)C(=O)N1CCC[C@H]1C(=O)N[C@@H](CCCCN)C(=O)NCC(N)=O)[C@@H](C)O)[C@@H](C)O)[C@@H](C)O)[C@@H](C)O)c1ccc(NC(=O)c2cc(Br)ccc2O)cc1 ({Benzoyl(5-Br-2-OH)}-[X1]TKPKGTKPKGTKPKGTKPKG-NH2) | Active | Active | 1.2 | > 200 | Active | Stable | Active | 14.3 | > 100 | Unstable | > 2.5 | 81.9 | Stable | 40.8 (≈ 100 µg/mL) | 1 | Stable | 81.5 (≈ 200 µg/mL) | Stable | Stable | – |
| CCCCCCCCCC(=O)NCCCC[C@H](NC(=O)[C@@H]1CCCN1C(=O)[C@H](CCCCN)NC(=O)[C@@H](NC(=O)CO/N=C(\C)c1ccc(NC(=O)c2cc(Br)ccc2O)cc1)[C@@H](C)O)C(=O)NCC(=O)N[C@H](C(=O)N[C@@H](CCCCN)C(=O)N1CCC[C@H]1C(=O)N[C@@H](CCCCN)C(=O)NCC(=O)N[C@H](C(=O)N[C@@H](CCCCN)C(=O)N1CCC[C@H]1C(=O)N[C@@H](CCCCN)C(=O)NCC(=O)N[C@H](C(=O)N[C@@H](CCCCN)C(=O)N1CCC[C@H]1C(=O)N[C@@H](CCCCN)C(=O)NCC(N)=O)[C@@H](C)O)[C@@H](C)O)[C@@H](C)O ({Benzoyl(5-Br-2-OH)}-[X1]TKPK(Decanoyl)GTKPKGTKPKGTKPKG-NH2) | Active | Active | 0.9 | 24.9 | Active | Stable | Active | 16.4 | 71.9 | Unstable | 0.3 | 113 | – | 76.7 (≈ 200 µg/mL) | 1.5 | Stable | – | Stable | – | 76.7 (≈ 200 µg/mL) |
